Assay [1] is described as follows: Cytotoxicity against human KB/VCR cells at 25 uM after 72 hrs by SRB method. Type of assay: functional. An outline of the steps: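 Test sample was given alone at 25 µM, and cytotoxicity was expressed as percent inhibition ratio.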
Background: Sulforhodamine B stains cellular protein and so reports cell mass.

Assay [2] in a line: Resistance factor, ratio of vincristine IC50 to vincristine IC50 in presence of compound for human KB/VCR cells. In kind it is functional. A digest of the protocol: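 Vincristine was serially diluted from 0.125 to 1 µM and tested with or without 25 µM test sample. Resistance factor is the vincristine IC50 alone divided by the vincristine IC50 with sample.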
The nature of assay [3]: Cytotoxicity against human KB/VCR cells at 10 uM after 72 hrs by SRB method. In kind it is functional.
A short description of assay [4]: Cytotoxicity against human KB/VCR cells after 72 hrs by SRB method. Type of assay: functional, cell-based.

Each structure is given as a SMILES string.

In the case of `CCCCC[C@@H](CCCCCCC[C@H](O)CC(=O)O)O[C@@H]1O[C@H](CO[C@@H]2O[C@@H](C)[C@H](O)[C@@H](O)[C@H]2OC(=O)[C@H](C)[C@@H](C)O)[C@@H](O)[C@H](O)[C@H]1O[C@@H]1O[C@H](CO)[C@@H](O[C@@H]2O[C@@H](C)[C@H](O)[C@@H](OC(=O)[C@H](C)[C@@H](C)O)[C@H]2O)[C@H](O)[C@H]1O`, the inhibition (commonly the relative decrease from the control value, in per cent) at 25 µM in assay [1] amounted to 0.83%. Also, the “Ratio IC50” value in assay [2] is listed as 1.32.

For `CCCCC[C@@H](CCCCCCCCCC(=O)O)O[C@@H]1O[C@H](CO[C@@H]2O[C@@H](C)[C@H](O)[C@@H](O)[C@H]2OC(=O)[C@H](C)[C@@H](C)O)[C@@H](O)[C@H](O)[C@H]1O[C@@H]1O[C@H](CO)[C@@H](O[C@@H]2O[C@@H](C)[C@H](O)[C@@H](OC(=O)[C@H](C)[C@@H](C)O)[C@H]2O)[C@H](O)[C@H]1O`, the inhibition at 25 µM in assay [1] is 2.52%. Further, the “Ratio IC50” value in assay [2] is 1.19.

The compound `CCCCC[C@H](O)CCCCCCCCCC(=O)O[C@H]1[C@H](O[C@H]2C(O)O[C@H](CO)[C@@H](O)[C@@H]2O)O[C@@H](C)[C@H](OC(=O)[C@H](C)[C@@H](C)O)[C@H]1O[C@@H]1O[C@@H](C)[C@H](O)[C@@H](O)[C@H]1O` (some centres not stated) returned an inhibition at 25 µM in assay [1] of 1.35%. In addition, in assay [2], the “Ratio IC50” value was 1.78.

In turn, `CCC[C@H](O)CCCCCCCCCC(=O)O[C@H]1[C@H](O[C@H]2C(O)O[C@H](CO)[C@@H](O)[C@@H]2O)O[C@@H](C)[C@@H](OC(=O)[C@H](C)[C@@H](C)O)[C@H]1O[C@@H]1O[C@@H](C)[C@H](O)[C@@H](O)[C@H]1O` (some centres not stated) gave an inhibition at 25 µM in assay [1] of 1.64%. Moreover, in assay [2], the “Ratio IC50” value is 1.03.

`CCCCC[C@H](O)CCCCCCCC(=O)O[C@H]1[C@H](O[C@H]2C(O)O[C@H](COC(C)=O)[C@@H](O)[C@@H]2O)O[C@@H](C)[C@@H](OC(=O)[C@H](C)[C@@H](C)O)[C@H]1O[C@@H]1O[C@@H](C)[C@H](O)[C@@H](O)[C@H]1O` (some centres not stated) returned an inhibition at 25 µM in assay [1] of 0.85%. Further, the “Ratio IC50” value in assay [2] was found to be 1.36.

In assay [3], `COc1ccc(CCN(C)CCCC(C#N)(c2ccc(OC)c(OC)c2)C(C)C)cc1OC` (configuration not stated) had an inhibition at 10 µM of 0.45%.

On to `CC[C@]1(O)C[C@H]2CN(CCc3c([nH]c4ccccc34)[C@@](C(=O)OC)(c3cc4c(cc3OC)N(C=O)[C@H]3[C@@](O)(C(=O)OC)[C@H](OC(C)=O)[C@]5(CC)C=CCN6CC[C@]43[C@@H]65)C2)C1` [VINCRISTINE], for which it took 570 nM to reach half-maximal inhibition in assay [4] (IC50).
